Assay results gathered from unrelated publications.
Each line is one published result; the experiments were not run side by side.
OPRK1: Kappa-type opioid receptor (OPRK1, Homo sapiens, UniProt P41145)
ADORA2A: Adenosine receptor A2a (ADORA2A, Homo sapiens, UniProt P29274)
CNR1: Cannabinoid receptor 1 (CNR1, Homo sapiens, UniProt P21554)
PDE5A: cGMP-specific 3',5'-cyclic phosphodiesterase (PDE5A, Homo sapiens, UniProt O76074)
PARP1: Poly [ADP-ribose] polymerase 1 (PARP1, Homo sapiens, UniProt P09874)
SPHK1: Sphingosine kinase 1 (SPHK1, Homo sapiens, UniProt Q9NYA1)
EHMT1: Histone-lysine N-methyltransferase EHMT1 (EHMT1, Homo sapiens, UniProt Q9H9B1)

SMILES	target	test	conditions	inhibition
CCN(CC)c1ccc(C2Nc3ccc(C(=O)c4ccccc4)cc3NC3=C2C(=O)CC(C)(C)C3)cc1 (stereo not shown)	OPRK1	ligand displacement, radioligand	10 µM	10%
Oc1ccc(CCNc2ccc3oc(-c4ccco4)nc3c2)cc1	ADORA2A	ligand displacement, radioligand	10 µM, cell membranes	15%
Nc1ccc(-c2ccncc2)cc1NC(=O)N1CCCC1	CNR1	ligand displacement, radioligand	10 µM	15%
CCN(Cc1ccccc1C(F)(F)F)C(=O)C1CCN(S(=O)(=O)c2ccc3[nH]ncc3c2)CC1	OPRK1	ligand displacement, radioligand	10 µM	5%
CCN1C(=O)[C@@H]2Cc3c([nH]c4ccccc34)[C@@H](c3ccc(OC)c(OC)c3)N2C1=O	PDE5A	enzyme activity, inhibitor, FP	50 µM	75%
Cc1cnc(C(=O)NCCNC(=O)Cn2[nH]c(=O)c3ccccc3c2=O)cn1	PARP1	enzyme activity, inhibitor	0.5 µM	~50%
O=C(c1ccc(F)cc1)N(Cc1ccccc1)C1CCCCC1	CNR1	cell-free assay	10 µM	18%
COc1ccc(-c2nc3cc(CN4CCCCC4)ccc3o2)cc1OC	ADORA2A	ligand displacement, radioligand	10 µM, cell membranes	18%
O=C(CSc1nc2nccnc2c(=O)n1CCc1ccccc1)Nc1nccs1	SPHK1	enzyme activity, inhibitor	10 µM	8%
O=C1c2c(O)cccc2Cc2cccc(O)c21	EHMT1	cell-free assay	10 µM	10%
COc1cc2c(cc1OC)-c1nnnn1CCC2	PARP1	enzyme activity, inhibitor	10 µM	60%
COc1cc(NC(C)=O)c(Cl)cc1C(=O)Nc1nccs1	CNR1	cell-free assay	10 µM	11.8%
N=C(N)N1CCC[C@H]1c1nc(-c2ccc(CCC3CC3)c(C(F)(F)F)c2)no1	SPHK1	enzyme activity, inhibitor, radiometric	1 µM	14%
CN(C)c1ccc(C(=C2C=CC(=[N+](C)C)C=C2)c2ccc(N(C)C)cc2)cc1	EHMT1	cell-free assay	10 µM	62%
CCCCc1ccc(CCc2ccc(-c3noc([C@@H]4CCCN4C(=N)N)n3)cc2C(F)(F)F)cc1	SPHK1	enzyme activity, inhibitor, radiometric	1 µM	6%
CCCNc1nc2ccccc2n1Cc1ccc(Cl)cc1	Histamine H4 receptor (HRH4, Homo sapiens, UniProt Q9H3N8)	ligand displacement	10 µM	-8.89%
O=C(O[C@@H]1Cc2c(O)cc(O)cc2O[C@@H]1c1cc(O)c(O)c(O)c1-c1c([C@H]2Oc3cc(O)cc(O)c3C[C@H]2O)cc(O)c(O)c1O)c1cc(O)c(O)c(O)c1	EHMT1	cell-free assay	10 µM	-3%
COC(=O)[C@@H]1Cc2c([nH]c3ccccc23)[C@@H](c2cccnc2)N1	PDE5A	enzyme activity, inhibitor, FP	50 µM	41%
CCCc1ccc(CCc2ccc(-c3noc([C@@H]4CCCN4C(=N)N)n3)cc2C(F)(F)F)cc1	SPHK1	enzyme activity, inhibitor, radiometric	1 µM	6%
CN1CCN(CCCOc2ccc(=O)n(-c3ccc(Cl)c(Cl)c3)n2)CC1	Sodium channel protein type 9 subunit alpha (SCN9A, Homo sapiens, UniProt Q15858)	ligand displacement	1 µM	20.5%
O=C(c1ccc(Cl)cc1)N(Cc1ccccc1)C1CCCCC1	ADORA2A	cell-free assay	10 µM	9.1%
[H]/N=C(\N)N1CCC[C@H]1c1nc(-c2ccc(OCC=Cc3ccccc3C(F)(F)F)c(C(F)(F)F)c2)no1	SPHK1	enzyme activity, inhibitor, radiometric	1 µM	0%
CN(C)C1CCN(CC#Cc2nn(C3CCCC3)c3nc(NCc4ccccc4)ncc23)C1 (stereo not shown)	Serine/threonine-protein kinase TBK1 (TBK1, Homo sapiens, UniProt Q9UHD2)	enzyme activity, inhibitor, FRET	1 µM	3%

SMILES	target	test	conditions	inhibition
[H]/N=C(/N)N1CCC[C@H]1c1nc(-c2ccc(OCCC=CCCC)c(C(F)(F)F)c2)no1	SPHK1	enzyme activity, inhibitor, radiometric	1 µM	11%
Oc1cccc(Nc2nc(-c3ccc(F)cc3F)cs2)c1	ADORA2A	cell-free assay	10 µM	76%
COc1ccc(CCc2ccc(-c3noc([C@@H]4CCCN4C(=N)N)n3)cc2C(F)(F)F)cc1	SPHK1	enzyme activity, inhibitor, radiometric	1 µM	0%
O=c1[nH]c(-c2c[nH]c3ncccc23)nc2ccccc12	PARP1	enzyme activity, inhibitor, ELISA	10 µM	28%
O=C1NCCCc2ccc(F)cc21	PARP1	enzyme activity, inhibitor	10 µM	15%
CCCCC=CCOc1ccc(-c2noc([C@@H]3CCCN3C(=N)N)n2)cc1C(F)(F)F	SPHK1	enzyme activity, inhibitor, radiometric	1 µM	18%
COc1ccc([C@@H]2c3[nH]c4ccccc4c3C[C@H]3C(=O)N(C(C)(C)C)C(=O)N23)cc1OC	PDE5A	enzyme activity, inhibitor, FP	50 µM	79%
O=C(O)CCCCCCCCCCCC[C@@H]1C=CCC1	EHMT1	cell-free assay	10 µM	-11%
COC(=O)[C@@H]1Cc2c([nH]c3ccccc23)[C@@H](c2ccc(OC)c(OC)c2)N1	PDE5A	enzyme activity, inhibitor, FP	50 µM	7%
CC(C)(C)OC(=O)N1CCN(Cc2ccc3oc(-c4ccco4)nc3c2)CC1	ADORA2A	ligand displacement, radioligand	10 µM, cell membranes	15%
Ic1cccc2cnccc12	PARP1	enzyme activity, inhibitor	10 µM	19.5%
O=C(Nc1ccc(S(=O)(=O)N2CCC(Cl)CC2)cc1)c1ccc([N+](=O)[O-])o1	Sigma non-opioid intracellular receptor 1 (SIGMAR1, Homo sapiens, UniProt Q99720)	ligand displacement, radioligand	10 µM	38%
CC(C)(C)N1C(=O)[C@@H]2Cc3c([nH]c4ccccc34)[C@@H](c3cccnc3)N2C1=O	PDE5A	enzyme activity, inhibitor, FP	50 µM	90%
COc1cc(NC(C)CCCN)c2ncccc2c1 (stereo not shown)	EHMT1	cell-free assay	10 µM	7%
O=C(CN1CCNCC1)Nc1ccc2oc(-c3ccco3)nc2c1	ADORA2A	ligand displacement, radioligand	10 µM, cell membranes	8%
CC(C)(C)N1C(=O)[C@@H]2Cc3c([nH]c4ccccc34)[C@@H](c3ccc(Br)s3)N2C1=O	PDE5A	enzyme activity, inhibitor, FP	10 µM	90%
CN1CC(Oc2cnc(C#N)cc2-c2ccn3nc(NC(=O)C4CC4)cc3c2)C1	Testis-specific serine/threonine-protein kinase 4 (TSSK4, Homo sapiens, UniProt Q6SA08)	enzyme activity, inhibitor	1 µM	-7%
COC(=O)[C@H]1Cc2c([nH]c3ccccc23)[C@H](c2ccc(OC)c(OC)c2)N1C(=O)CCl	PDE5A	enzyme activity, inhibitor, FP	50 µM	75%
O=C(CSc1nc2nccnc2c(=O)n1CCc1ccccc1)Nc1ccccc1	Phosphatidylinositol 4-phosphate 3-kinase C2 domain-containing subunit beta (PIK3C2B, Homo sapiens, UniProt O00750)	enzyme activity, inhibitor	10 µM	72%
CCN1C(=O)[C@H]2Cc3c([nH]c4ccccc34)[C@H](c3cccnc3)N2C1=O	PDE5A	enzyme activity, inhibitor, FP	50 µM	58%
CN(C)c1ccc2nc3ccc(=[N+](C)C)cc-3sc2c1	EHMT1	cell-free assay	10 µM	30%
CS(=O)(=O)Nc1cccc(-c2csc(NC(=O)CSc3nc4nccnc4c(=O)n3CCc3ccccc3)n2)c1	SPHK1	enzyme activity, inhibitor	10 µM	9%
COc1ccc(F)cc1C(=O)NCc1ccc(-c2nn([C@@H](C)C(F)(F)F)c(N)c2C(N)=O)cc1	Mitogen-activated protein kinase kinase kinase 3 (MAP3K3, Homo sapiens, UniProt Q99759)	target engagement in cells, inhibitor, chemoproteomics	0.1 µM	26.3%
